Experiments:
[1] = tested on: HES1 promoter occupancy in OE33 and 786-0 cells; assay: ChIP assay on the HES1 promoter; assay type: cell-based, human; settings: DAPT 15 μM, IMR-1 25 μM
Outline: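 OE33 and 786-0 cells were exposed to DAPT, test compound or DMSO vehicle. Chromatin immunoprecipitation used the indicated antibodies against NTC components, and HES1 promoter occupancy was assessed.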

[2] = tested on: Notch-independent cell lines (refractory to DAPT); assay: Colony formation assay, Notch-independent cell lines; assay type: cell-based, human; settings: cells refractory to DAPT
Notch1 (NICD) = Notch1 (NICD) (Homo sapiens, UniProt P46531); assay: Surface plasmon resonance, binding to NICD; settings: for mode of binding to Notch1: SPR sensorgrams, dissociation to baseline; for Kd: SPR, equilibrium approach, 1:1 binding model, wild type NICD
Outline: (§1)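 NICD (wild type or point mutant) was amine-coupled to a CM5 chip. Runs were on a Biacore T200 at 25 °C in 10 mM PBS pH 7.5 with 5% DMSO as running buffer. Signals were corrected against a DMSO control. Dissociation was followed under buffer flow. KD came from equilibrium response (Req) versus test compound concentration, fitted to a 1:1 binding model.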

[3] = Plasma pharmacokinetic profile in mice; assay type: in vivo, male C57 BL/6 mice; settings: for signal in plasma: after IMR-1 i.v. 2 mg/kg and i.p. 100 mg/kg, any time point
Outline: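 Male C57BL/6 mice received a single test compound dose, either 2 mg/kg i.v. or 100 mg/kg i.p. Plasma was analysed by mass spectrometry (m/z) for parent and acid metabolite. Metabolite PK parameters (Tmax, T1/2, CL, Vss) were calculated on the parent dose. Clearance was referenced to 90 mL/min/kg liver blood flow, and Vss to 0.7 L/kg total body water.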

[4] = target: Notch ternary complex (CSL, Notch1, Maml1 on DNA) (Homo sapiens, UniProt P46531); assay: in vitro Notch ternary complex; assay type: biochemical; settings: for IC50: in vitro NTC assay, dose-response
D. rerio (zebrafish) = assay: Somite formation in zebrafish embryos; assay type: in vivo; settings: embryos soaked in 40 μM IMR-1
Outline: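 Zebrafish embryos were exposed to test compound at 8 hpf and examined at 13 hpf in coronal view for somites. Controls were untreated, DMSO vehicle, and 100 pg human Notch1 intracellular domain mRNA-injected embryos. The percentage of embryos with somites was scored and compared by Fisher's exact test.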

NICD R2105A = NICD R2105A (Homo sapiens, UniProt P46531, R2104A); assay: Surface plasmon resonance, binding to mutated NICD; settings: SPR, R2105 substituted by alanine
Outline: as §1

NICD R2096A = NICD R2096A (Homo sapiens, UniProt P46531, R2095A); assay: Surface plasmon resonance, binding to mutated NICD; settings: SPR, R2096 substituted by alanine
Outline: as §1

[5] = tested on: patient-derived esophageal adenocarcinoma xenograft (EAC29 and EAC47); assay: Patient-derived esophageal adenocarcinoma xenograft; assay type: in vivo
Outline: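 Patient-derived esophageal adenocarcinoma tumors were grown in NSG mice to 200 mm3 before treatment began. Mice then received daily i.p. doses of test compound (15 mg/kg), comparator inhibitor (20 mg/kg) or DMSO vehicle. After 24 days, tumors were harvested. Notch target gene transcription was measured by RT-qPCR (TaqMan) and normalized to TBP and HPRT.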

[6] = tested on: OE19 human esophageal adenocarcinoma cells; assay: OE19 xenograft model in nude mouse; assay type: in vivo; settings: 15 mg/kg
Outline: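 Nude mice received 5 × 10^6 OE19 cells in the flank, and tumors developed over 4 weeks. Mice were treated with test compound at 15 mg/kg or DMSO control. Tumor establishment and body weight were monitored through treatment.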

NICD R2061A = NICD R2061A (Homo sapiens, UniProt P46531, R2060A); assay: Surface plasmon resonance, binding to mutated NICD; settings: SPR
Outline: as §1

[7] = tested on: Notch target genes (Hes-1, Hey-L) in OE33 and 786-0 cells; assay: RT-qPCR analysis of Notch target genes; assay type: cell-based, human
Outline: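 OE33 and 786-0 cells were treated, then Hes-1 and Hey-L were measured by reverse transcription and TaqMan qPCR. Values were normalized to TBP and HPRT and expressed relative to vehicle (DMSO) control set to 1.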

[8] = tested on: NICD in OE33 and 786-0 cells; assay: Western analysis of NICD levels; assay type: cell-based, human; settings: Western analysis of lysates from ChIP assay cells
Outline: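 Lysates came from the same treated OE33 and 786-0 cells used for ChIP (DAPT 15 μM, test compound 25 μM, or DMSO). Western blots were probed with anti-Notch1, anti-cleaved Notch1 (Val1744) and anti-GAPDH antibodies.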

NICD R2071A = NICD R2071A (Homo sapiens, UniProt P46531, R2070A); assay: Surface plasmon resonance, binding to mutated NICD; settings: SPR
Outline: as §1

[9] = IMR-1A after IMR-1 i.p. 100 mg/kg, mice plasma

Sequence of Notch1 (NICD) (P46531 1754-2555 limits assumed): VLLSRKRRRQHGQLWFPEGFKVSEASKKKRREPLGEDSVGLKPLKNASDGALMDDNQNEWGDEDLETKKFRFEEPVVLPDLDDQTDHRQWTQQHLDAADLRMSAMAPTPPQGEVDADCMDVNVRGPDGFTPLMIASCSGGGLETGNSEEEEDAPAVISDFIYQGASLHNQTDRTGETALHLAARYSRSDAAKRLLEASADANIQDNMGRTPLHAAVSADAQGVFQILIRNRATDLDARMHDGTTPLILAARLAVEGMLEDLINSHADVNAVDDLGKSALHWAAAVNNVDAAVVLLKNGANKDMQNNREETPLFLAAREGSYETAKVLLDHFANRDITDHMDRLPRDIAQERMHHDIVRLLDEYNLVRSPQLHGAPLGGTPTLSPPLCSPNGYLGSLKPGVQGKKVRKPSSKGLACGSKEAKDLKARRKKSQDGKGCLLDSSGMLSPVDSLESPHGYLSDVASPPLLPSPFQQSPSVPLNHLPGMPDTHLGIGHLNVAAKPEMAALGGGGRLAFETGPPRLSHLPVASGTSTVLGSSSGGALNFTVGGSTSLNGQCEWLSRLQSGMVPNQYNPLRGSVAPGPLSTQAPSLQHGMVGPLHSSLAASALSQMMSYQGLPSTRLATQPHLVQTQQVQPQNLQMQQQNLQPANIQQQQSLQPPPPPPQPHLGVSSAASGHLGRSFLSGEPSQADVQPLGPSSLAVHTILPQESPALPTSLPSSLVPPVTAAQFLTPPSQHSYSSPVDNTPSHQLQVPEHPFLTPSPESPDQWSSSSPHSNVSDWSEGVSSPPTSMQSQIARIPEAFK
Sequence of Notch ternary complex (CSL, Notch1, Maml1 on DNA) (P46531 1754-2555 limits assumed): as above
Sequence of Notch ternary complex (CSL, Notch1, Maml1 on DNA) (Q06330 whole entry partner): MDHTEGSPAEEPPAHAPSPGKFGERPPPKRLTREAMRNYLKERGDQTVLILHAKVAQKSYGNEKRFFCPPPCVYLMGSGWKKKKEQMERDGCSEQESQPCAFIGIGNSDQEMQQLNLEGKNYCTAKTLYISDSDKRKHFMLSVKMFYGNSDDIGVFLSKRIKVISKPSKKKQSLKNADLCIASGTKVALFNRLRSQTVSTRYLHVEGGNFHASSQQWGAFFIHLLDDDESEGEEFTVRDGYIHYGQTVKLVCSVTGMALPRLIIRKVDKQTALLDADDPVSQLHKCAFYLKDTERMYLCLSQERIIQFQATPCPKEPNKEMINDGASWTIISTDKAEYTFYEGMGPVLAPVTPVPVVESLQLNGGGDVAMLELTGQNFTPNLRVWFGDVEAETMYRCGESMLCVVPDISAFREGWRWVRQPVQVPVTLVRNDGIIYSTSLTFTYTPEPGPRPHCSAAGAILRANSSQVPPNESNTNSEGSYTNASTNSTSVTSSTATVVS
Sequence of NICD R2061A (P46531 1754-2555 R2060A): as the sequence (P46531 1754-2555 limits assumed) above, with R307A counted along it
Sequence of NICD R2071A (P46531 1754-2555 R2070A): as the sequence (P46531 1754-2555 limits assumed) above, with R317A counted along it
Sequence of NICD R2096A (P46531 1754-2555 R2095A): as the sequence (P46531 1754-2555 limits assumed) above, with R342A counted along it
Sequence of NICD R2105A (P46531 1754-2555 R2104A): as the sequence (P46531 1754-2555 limits assumed) above, with R351A counted along it

C[C@H](NC(=O)Cc1cc(F)cc(F)c1)C(=O)N[C@H](C(=O)OC(C)(C)C)c1ccccc1 [DAPT, reference compound]
occupancy of Maml1 on the HES1 promoter [1]: decreased the occupancy
occupancy of Notch1 on the HES1 promoter [1]: decreased the occupancy
colony formation [2]: refractory

COc1cc(/C=C2/SC(=S)NC2=O)ccc1OCC(=O)O [IMR-1A]
mode of binding to Notch1 (Notch1 (NICD)): non-covalent, reversible binding
Kd (Notch1 (NICD)): 2.9 ± 0.6 µM
T1/2 [3, 9]: 6.16 h
Tmax [3, 9]: 0.50 h
Vss relative to normal volume of total body water (0.7 L/kg) ([3]; IMR-1A after IMR-1 i.v. 2 mg/kg): ~ 4 fold
T1/2 ([3]; IMR-1A after IMR-1 i.v. 2 mg/kg, mice plasma): 2.22 h
CL ([3]; IMR-1A after IMR-1 i.v. 2 mg/kg, mice plasma, 2 mg/kg): 7 mL/min/kg
time up to which plasma concentrations were quantifiable ([3]; after IMR-1 i.p. 100 mg/kg): up to 24 h
signal in plasma [3]: present
increase in potency with respect to IMR-1 ([4]; in vitro NTC assay IC50): 50 fold
IC50 [4]: 0.5 µM

IMR-1
embryos with disruption of somite formation (D. rerio (zebrafish)): 69.7%
effect of mutation on affinity (NICD R2105A): No effect
occupancy of Maml1 on the HES1 promoter [1]: decreased the occupancy
occupancy of Notch1 on the HES1 promoter [1]: did not affect the occupancy
colony formation [2]: equally resistant
effect of mutation on affinity (NICD R2096A): No effect
expression level of Notch target genes (Hes1, HeyL, Notch3) in excised tumors ([5]; after 24 days of treatment, both PDX models): dramatically reduced
weight loss or visible signs of adverse effects ([5]; daily i.p. 15 mg/kg): without any significant weight loss or other visible signs of adverse effects
PDX tumor growth ([5]; daily i.p., IMR-1 15 mg/kg or DAPT 20 mg/kg, 24 days, vs DMSO): significantly abrogated growth
general toxicity upon in vivo treatment ([5]; in vivo treatment, summary statement): no general toxicity was observed
mode of binding to Notch1 (Notch1 (NICD)): non-covalent, reversible binding
Kd (Notch1 (NICD)): 11 ± 3 µM
signal in plasma [3]: no signal was detected
clinical signs ([3]; single i.v. 2 mg/kg and i.p. 100 mg/kg, through last sample withdrawal): did not induce any clinical signs
adverse effects [6]: no observable adverse effects
tumor establishment ([6]; nude mouse, OE19 cells, 4 weeks): readily blocks tumor establishment
body weight ([6]; throughout the treatment course): remained constant
IC50 [4]: 26 µM
Kd (NICD R2061A; NICD R2061A): 35.6 µM
decrease in affinity relative to wild type NICD (NICD R2061A; R2061 replaced with alanine): approximately 5 fold
Notch target gene transcription ([7]; Hes-1, Hey-L, OE33 and 786-0): dose-dependent decrease
transcription of the housekeeping gene HPRT ([7]; treated cells): unaltered
levels of NICD in cells [8]: does not change
Kd (NICD R2071A; NICD R2071A): 38.7 µM
decrease in affinity relative to wild type NICD (NICD R2071A; R2071 replaced with alanine): approximately 5 fold
